Experimental data from ChEMBL document CHEMBL4706681, “New 2-Pyrazoline and Hydrazone Derivatives as Potent and Selective Monoamine Oxidase A Inhibitors” (J Med Chem, 2021).
Calls of active or inactive are those of the source. The calls are words filed in the database; no cut-off is given here.

Tests used:
[1] = Selectivity index, ratio of Ki for inhibition of recombinant human MAO-A to Ki for inhibition of recombinant human MAO-B using p-tyramine as substrate
[2] = Ex vivo inhibition of MAOA in CD1 mouse brain homogenates assessed as MAOA level at 30 mg/kg, po administered as single acute dose via gavage and measured after 1 hr by monoamine oxidase assay (reference value: 0.40 +/- 0.012 nmol/min/mg); format: functional
[3] = Ex vivo inhibition of MAOA in CD1 mouse brain homogenates assessed as assessed as inhibition of dopamine deamination by measuring DOPAC metabolite levels at 30 mg/kg, po administered as single acute dose via gavage and measured after 1 hr by HPLC analysis (reference value: 1.22 +/- 0.2 ug/g); format: functional
[4] = test system: Mus musculus; experiment: Antidepressant-like activity in CD1 mouse assessed as reduction in immobility time at 30 mg/kg, po administered via gavage for 7 days and measured 1 h post last dose by Porsolt-forced swim test; format: functional, organism-based; settings: time 7.0 day
Summary of the method: (§1)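 Male albino CD-1 mice (20–25 g), 12 h light/dark, food and water ad libitum. Dosed by oral gavage once daily for 7 days in 200 μL 0.5% CMC; vehicle-only controls. […] Forced swim test run 1 h after the last dose. Immobility scored every 60 s over 6 min; n = 8–12.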

[5] = Ex vivo inhibition of MAOA in CD1 mouse brain homogenates assessed as inhibition of 5-HT deamination by measuring 5-HIAA metabolite levels by using at 30 mg/kg, po administered as subchronic dose via gavage for 7 days and measured 1 hr post last dose by HPLC analysis (reference value: 0.18 +/- 0.01 ug/g); format: functional; settings: time 7 day
[6] = Ex vivo inhibition of MAOA in CD1 mouse brain homogenates assessed as dopamine levels at 30 mg/kg, po administered as single acute dose via gavage and measured after 1 hr by ELISA kit method (reference value: 7.08 +/- 0.58 ug/g); format: functional
[7] = Effect on locomotor activity in CD1 mouse assessed as total distance traveled at 30 mg/kg, po administered via gavage for 7 days by open field test; format: ADME, organism-based; settings: in vivo, 168 h, time 7 day
Summary of the method: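 Each mouse placed in the centre of a 50 × 50 × 30 cm black box and video-tracked; total distance travelled over 5 min; n = 8–10.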

[8] = test system: Mus musculus; experiment: Antidepressant-like activity in CD1 mouse assessed as maximum efficacy at 20 mg/kg, po administered as subchronic dose gavage for 7 days and measured 1 h post last dose by Porsolt-forced swim test; format: functional, organism-based; settings: time 7.0 day; summary of the method: as §1
[9] = Ex vivo inhibition of MAOA in CD1 mouse brain homogenates assessed as 5-HT levels at 30 mg/kg, po administered as subchronic dose via gavage for 7 days and measured 1 hr post last dose by ELISA kit method (reference value: 0.78 +/- 0.01 ug/g); format: functional; settings: time 7 day
[10] = Ex vivo inhibition of MAOA in CD1 mouse brain homogenates assessed as MAOA level at 30 mg/kg, po administered as subchronic dose via gavage for 7 days and measured 1 hr post last dose by monoamine oxidase assay (reference value: 0.40 +/- 0.005 nmol/min/mg); format: functional; settings: time 7 day
[11] = Ex vivo inhibition of MAOA in CD1 mouse brain homogenates assessed as inhibition of dopamine deamination by measuring DOPAC metabolite levels at 20 mg/kg, po administered as single acute dose via gavage and measured after 1 hr by HPLC analysis (reference value: 1.22 +/- 0.2 ug/g); format: functional

Row | Compound | Ratio Ki [1] | Activity [2] | Activity [3] | Activity [4] | Activity [5] | Activity [6] | Activity [7] | Activity [8] | Activity [9] | Activity [10] | Activity [11]
1 | COc1ccc(C2=NN(C(=O)Cn3c(=O)oc4ccc(C)cc43)C(c3cccc(OC)c3OC)C2)cc1 (stereo unspecified) | 1.37 10^-5No_unit | 0.23 nmol/min/mg | 1.25 µg/g | Active | 0.3 µg/g | 7.13 µg/g | Non-Toxic | inactive | 1.15 µg/g | 0.21 nmol/min/mg | 
2 | O=C(NCCN1CCOCC1)c1ccc(Cl)cc1 [MOCLOBEMIDE] |  |  |  |  |  |  |  |  |  |  | 1.24 µg/g
